Measured values reported in ChEMBL document CHEMBL3860044, “The Rational Design, Synthesis, and Antimicrobial Properties of Thiophene Derivatives That Inhibit Bacterial Histidine Kinases” (J Med Chem, 2016).

Key:
Type in all cases: functional
Staphylococcus aureus [1] = assay: Antibacterial activity against Staphylococcus aureus ATCC 29213 by broth microdilution method
Procedure, shortened: (§1)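 Clinical resistant isolates and quality control strains (S. aureus ATCC 29213, E. coli ATCC 25922) are tested by EUCAST broth microdilution with a 10⁶ bacteria/mL inoculum, in triplicate, with or without a fixed adjuvant concentration. For MBC, the MIC dilution and at least two more concentrated dilutions are plated and CFU/mL counted.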

Staphylococcus aureus [2] = assay: Antibacterial activity against penicillin G-resistant/penicillinase producing Staphylococcus aureus isolate C1P15 by broth microdilution method
Procedure, shortened: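 Broth microdilution per EUCAST on the clinical S. aureus isolate C1P15 (penicillinase producer, penicillin G resistant). Inoculum 10⁶ bacteria per mL. Run in triplicate. S. aureus ATCC 29213 served as the quality-control strain.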

Staphylococcus aureus [3] = assay: Bactericidal activity against Staphylococcus aureus ATCC 29213 by broth microdilution method; procedure, shortened: as §1
Staphylococcus aureus [4] = assay: Bactericidal activity against penicillin G-resistant/penicillinase producing Staphylococcus aureus isolate C1P15 by broth microdilution method
Procedure, shortened: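 MBC on clinical S. aureus isolate C1P15 (penicillinase, penicillin G resistant), following EUCAST broth microdilution at 10⁶ bacteria per mL, in triplicate. The MIC dilution and at least two more concentrated dilutions were plated and enumerated as CFU/mL. S. aureus ATCC 29213 served as quality control.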

Cc1onc(-c2ccccc2Cl)c1C(=O)N[C@@H]1C(=O)N2[C@@H]1SC(C)(C)[C@@H]2C(=O)O [CLOXACILLIN]
1 µg/mL: MIC (Staphylococcus aureus [1]) | MIC (Staphylococcus aureus [2]) | MBC (Staphylococcus aureus [3]) | MBC (Staphylococcus aureus [4])
